Reference: the RNAGym collection of RNA variant scans (doi:10.1126/science.aae0568)
Variants at the floor of the assay were thinned out.

B1: tRNA (parent)
chain: GUUCCGUUGGCGUAAUGGUAACGCGUCUCCCUCCUAAGGAGAAGACUGCGGGUUCGAGUCCCGUACGGAACG

Variants of: B1
Experiment: yeast fitness relative to wild type (ratio to wild type); higher = fitter; tRNA-Arg(CCU), competitive growth, 37 C, YPD
In short: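 The tRNA-Arg(CCU) gene variants were made by chemical synthesis with a 3% per-site mutation rate at 69 sites and inserted at the native genomic locus of Saccharomyces cerevisiae. After pooling, the strains were competed in YPD at 37°C for 24 hours in six parallel replicates. Gene amplicons from the start population and each end population were read by 100-nucleotide paired-end sequencing, and Darwinian fitness relative to wild type was taken from genotype frequency changes. Genotypes needed ≥ 100 starting reads, and estimates < 0.5 were set to 0.5.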

Row | Variant | yeast fitness
1 | GUUCCGUUGGCGUAAUGGUAACGCGUCUCCCUUCUAAGGAGAAGACUGCGGGUUCUAGUCCCGUGCGGAACG [C33U G56U A65G] | ≤ 0.5
2 | GUUCCGUUGGCGUAAUGGUAACGCGUCUCCCUCAUAGGGAAAAGACUGCGGGUUCGAGUCCCGUACGGAACG [C34A A37G G41A] | ≤ 0.5
3 | GUUCCGUUGGCGUAAUGGUAACGCGUCUCCCUCAUAAGGAGUAGACUGCGGGUUCGAAUCCUAUACGGAACG [C34A A42U G58A C62U G63A] | ≤ 0.5
4 | GUUCCGUUGGCGUAAUGGUAACGCGUCUCCCUUCUAAGGAGAAGACUGCGGGUUCGACUCCAGUAGGGAACG [C33U G58C C62A C66G] | ≤ 0.5
5 | GUUCCGUUGGCGUAAUGGUAACGCGUCUCCCUCAUAAGGAGAAGACUGCGGGUUCGAGUCCCGUACGGAUCG [C34A A70U] | 0.924
6 | GUUCCGUUGGCGUAAUGGUAACGCGUCUCCCUUCUAAGGAGAAGACCGCGGGUUCGAGUCCCGUACGGAACG [C33U U47C] | 0.713
7 | GUUCCGUUGGCGUAAUGGUAACGCGUCUCCCUCAUAAGGAGAUGACUGCGGGUUCGAGUCCCGUACGGAACG [C34A A43U] | 0.729
8 | GUUCCGUUGGCGUAAUGGUAACGCGUCUCCCUCAUAAGGAGACGACUGCGGGUUCGAGUCCCGUACGGAACG [C34A A43C] | 0.645
9 | GUUCCGUUGGCGUAAUGGUAACGCGUCUCCCUCAUAAGGAGCAGACUGCGGGUUCGAGACCCGUACCGAACG [C34A A42C U59A G67C] | ≤ 0.5
10 | GUUCCGUUGGCGUAAUGGUAACGCGUCUCCCUCAUAAGGAGAAGACUGAGGGUUCGAGUGCCGUCCGGAACG [C34A C49A C60G A65C] | ≤ 0.5
11 | GUUCCGUUGGCGUAAUGGUAACGCGUCUCCCUCAUAAGGAGAAGAUUGCGGGUUCGAGUCGCGUACGGAACG [C34A C46U C61G] | ≤ 0.5
12 | GUUCCGUUGGCGUAAUGGUAACGCGUCUCCCUUCUAAGGAGAAGACUGCGGGAUCGACUCCCGUACGGAACG [C33U U53A G58C] | ≤ 0.5
13 | GUUCCGUUGGCGUAAUGGUAACGCGUCUCCCUCAUAAGGAGGAGAUUGCGGGUUCGAGUCCCGUACGGAACG [C34A A42G C46U] | ≤ 0.5
14 | GUUCCGUUGGCGUAAUGGUAACGCGUCUCCCUCAUAUGGAGAAGACUGCGGGUCCGAGUCCCGUACGGAACG [C34A A37U U54C] | 0.542
15 | GUUCCGUUGGCGUAAUGGUAACGCGUCUCCCUCAUACGGAGAAGACUGCGGGUUCGAGUCCCCUACGGAACG [C34A A37C G63C] | ≤ 0.5
16 | GUUCCGUUGGCGUAAUGGUAACGCGUCUCCCUUCUAAGGAGAAGACUCCGGGUUCGAGUCCCGUACGGAACG [C33U G48C] | 0.778
17 | GUUCCGUUGGCGUAAUGGUAACGCGUCUCCCUCAUCAGGAGAAGACUGCGGGUUCGAGUCCCGUACGGAACG [C34A A36C] | 0.511
18 | GUUCCGUUGGCGUAAUGGUAACGCGUCUCCCUCAUUAGGAGAAGACUGCGGGUUCGAGUCCCGUACGGAACG [C34A A36U] | 0.518
19 | GUUCCGUUGGCGUAAUGGUAACGCGUCUCCCUCAUGAGGAGAAGACUGCGGGUUCGAGUCCCGUACGGAACG [C34A A36G] | 0.741

Row | Variant | yeast fitness
20 | GUUCCGUUGGCGUAAUGGUAACGCGUCUCCCUCAUAAGGAGCAGACUGCGGGUUCGAGUCCCGUACGGAACG [C34A A42C] | 0.818
21 | GUUCCGUUGGCGUAAUGGUAACGCGUCUCCCUCAUAAGGAGUAGACUGCGGGUUCGAGUCCCGUACGGAACG [C34A A42U] | 0.618
22 | GUUCCGUUGGCGUAAUGGUAACGCGUCUCCCUCAUAAGGAGAAGACUGCGGGUUCGUGUCCCGUACGGAACG [C34A A57U] | 0.529
23 | GUUCCGUUGGCGUAAUGGUAACGCGUCUCCCUCAUAAGGAGAAGAGUGCGGGUUCGAGUACCGUACGGAACG [C34A C46G C60A] | ≤ 0.5
24 | GUUCCGUUGGCGUAAUGGUAACGCGUCUCCCUCAUAAGGCGUAGACUGCGGGUUCGAGUCCCGUUCAGAACG [C34A A40C A42U A65U G67A] | ≤ 0.5
25 | GUUCCGUUGGCGUAAUGGUAACGCGUCUCCCUUCUAAGGAGAAGACUACGGGUUCGAGUCCCGGACGGAACG [C33U G48A U64G] | 0.618
26 | GUUCCGUUGGCGUAAUGGUAACGCGUCUCCCUUCUAAGGAGAAGACUGCGGGUUCGAGUCCCGAACGGAACG [C33U U64A] | 0.677
27 | GUUCCGUUGGCGUAAUGGUAACGCGUCUCCCUUCUAAGGAGAAGACUGCGGGUUCGAGUCCCGGACGGACCG [C33U U64G A70C] | 0.555
28 | GUUCCGUUGGCGUAAUGGUAACGCGUCUCCCUCAUAGGGAGAAGACUGCGGGUUCGAGUCACGUACGGAACG [C34A A37G C61A] | ≤ 0.5
29 | GUUCCGUUGGCGUAAUGGUAACGCGUCUCCCUCAUAAGGAGAAGACUGCGGGUUCGAGUCCCGUACGGCACG [C34A A69C] | 0.752
30 | GUUCCGUUGGCGUAAUGGUAACGCGUCUCCCUCAUAAGGAGAAGACUGCGGGUUCGAGUCCCGUACGGUACG [C34A A69U] | 0.858
31 | GUUCCGUUGGCGUAAUGGUAACGCGUCUCCCUCAUAAGGAGCAGACUGCGGGUUCGAGUGCCGUACGGAACG [C34A A42C C60G] | ≤ 0.5
32 | GUUCCGUUGGCGUAAUGGUAACGCGUCUCCCUCAUUAGGAGAAGACUGCGGGUUGGAGUCCCGUAAGGAACG [C34A A36U C55G C66A] | ≤ 0.5
33 | GUUCCGUUGGCGUAAUGGUAACGCGUCUCCCUCAUAAGGAGAAGUCUGCGGGUUCGAGUCCCGUACGGAACG [C34A A45U] | 0.698
34 | GUUCCGUUGGCGUAAUGGUAACGCGUCUCCCUCAUAAGGAGUAGACUGCGGGUUCGAGUCCCGUCCGGAACG [C34A A42U A65C] | ≤ 0.5
35 | GUUCCGUUGGCGUAAUGGUAACGCGUCUCCCUUCUAAGGAGAAGACUGCGGGUUCGAGACCCGUACGGAGCG [C33U U59A A70G] | ≤ 0.5
36 | GUUCCGUUGGCGUAAUGGUAACGCGUCUCCCUUCUAAGGAGAAGACUGCGGGCUCGAGUCCCGUACGGAACG [C33U U53C] | 0.574
37 | GUUCCGUUGGCGUAAUGGUAACGCGUCUCCCUCAUAAGGAGUAGACUGCGGGUUCGAGUCCCGUACGGUACG [C34A A42U A69U] | ≤ 0.5
